DNMT1 inh: inhibitors of human DNMT1. DNMT1 molecular beacon, Hinp1I cleavage, fluorescence. inhibition (reported as % activation of signal), % at 10 µM. 360,000 tested, 0.83% active; in the data active = inhibition above about 50%
SUMO1 PPI mod: modulators of human SUMO1-mediated protein-protein interactions; P63165; SUMO1 binding to a labelled peptide, TR-FRET, 1 h; inhibition, % at 20 µM; 360,000 tested, 0.33% active; AID 602429; in the data active = inhibition above about 37%
Target sequence (P63165 whole entry, looked up): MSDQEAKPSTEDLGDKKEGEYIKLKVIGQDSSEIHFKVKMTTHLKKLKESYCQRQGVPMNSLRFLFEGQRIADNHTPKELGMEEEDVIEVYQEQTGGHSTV
LMPTP inh: LMPTP (human) inhibition | P24666 | recombinant LMPTP-A, OMFP fluorogenic substrate, fluorescence intensity | inhibition, % at 20 µM | 360,000 tested, 0.22% active;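 active = compounds that cut the enzyme signal by at least half of the control window in the single-dose screen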
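material = LMPTP-A | quantity = 0.625 nM enzyme | reagent = OMFP substrate, 400 µM final | buffer or medium = Bis-Tris pH 6.0, DTT, detergent | detection = endpoint fluorescence intensity from OMFP dephosphorylation | dosing = single 20 µM dose | read-out basis = % inhibition relative to no-enzyme and uninhibited control wells | control set = no-enzyme and uninhibited controls | timing = 50 min at room temperature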
Scp1 inh: Scp-1 (human) phosphatase inhibition | Q9GZU7 | Recombinant Scp1, phosphopeptide, malachite green phosphate absorbance | inhibition, % at 20 µM | 340,000 tested, 0.88% active | AID 493091;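 active = inhibition above about 50% at 20 µM, limit read from the data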
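Test system: SCP-1 phosphatase catalytic domain, residues 76-261 | Compound dosing: One concentration, 20 µM, with 1.0% DMSO | Schedule: 45 min room-temperature reaction, 5 min colour, 30 min stabiliser | Detection: Absorbance at 630 nm | Read-out basis: % inhibition of SCP-1 phosphate liberation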
STEP inh: inhibitors of human striatal-enriched phosphatase STEP; AID 588621; inhibition, % at 20 µM; P54829; 360,000 tested, 0.25% active; recombinant STEP, OMFP fluorogenic substrate, fluorescence;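 active = inhibition at 20 µM, scaled per plate between control wells, above about 37%, limit read from the data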
Target sequence (P54829 whole entry, looked up): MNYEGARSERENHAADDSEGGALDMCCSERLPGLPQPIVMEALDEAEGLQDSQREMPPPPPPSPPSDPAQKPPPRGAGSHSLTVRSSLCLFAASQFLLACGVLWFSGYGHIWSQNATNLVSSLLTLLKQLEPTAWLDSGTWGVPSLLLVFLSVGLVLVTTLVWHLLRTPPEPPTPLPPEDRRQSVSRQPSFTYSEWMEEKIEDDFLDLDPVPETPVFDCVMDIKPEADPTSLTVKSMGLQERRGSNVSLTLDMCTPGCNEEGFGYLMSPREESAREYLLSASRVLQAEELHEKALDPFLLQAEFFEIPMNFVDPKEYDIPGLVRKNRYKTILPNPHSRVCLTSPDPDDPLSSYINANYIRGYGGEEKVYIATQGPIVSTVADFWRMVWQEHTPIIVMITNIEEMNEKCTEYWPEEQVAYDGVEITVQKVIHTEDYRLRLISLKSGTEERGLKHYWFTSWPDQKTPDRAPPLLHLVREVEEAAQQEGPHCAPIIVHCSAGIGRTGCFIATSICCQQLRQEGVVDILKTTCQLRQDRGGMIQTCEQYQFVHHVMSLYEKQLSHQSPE
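material = STEP tyrosine phosphatase | reagent = fluorogenic phosphatase substrate OMFP at 25 µM final | doses = single compound dose of 20 µM, 1% DMSO final | schedule = 20 min reaction, room temperature, in the dark | measured by = fluorescence, 480/540 nm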
Scp1 confirm: confirmation of human Scp-1 phosphatase inhibitors | shares compounds with Scp1 inh | recombinant SCP-1 catalytic domain, phosphate release, malachite green absorbance | inhibition, % at 20 µM | 2,500 tested, 61% active | AID 540281
MG interference: colorimetric interference in Scp-1 counter-screen; shares compounds with Scp1 inh; Colorimetric interference counterscreen, malachite green absorbance 630 nm; apparent inhibition (interference), % at 20 µM; 2,500 tested, under 10 active;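 also: compounds added after enzyme reaction finished so only phosphate colour detection is probed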
Scp-1 Tm shift: Scp-1 (human) binding by thermal shift; shares compounds with Scp1 inh; Recombinant SCP1, Sypro Orange thermal shift Tm; thermal shift relative to vanadate control, % at 40 µM; 1,500 tested, 25% active; AID 540329;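 active = substances whose mean melting-temperature shift, as a percentage of the reference inhibitor's shift, reaches about 5.3%, limit read from the data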
Of the large screens only hits and unclear results are named; the others gave an inactive call (follow-up assays come after a bar, where shown). An excerpt weighted towards active compounds, which were near 1.7% of everything screened.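 The calls were made as follows, unless noted: active = inhibition of at least 30% at 20 µM; inactive = the rest.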

Cc1ccc(Cn2c(CCNc3nc(-c4ccc(Cl)c([N+](=O)[O-])c4)cs3)nc3cc(C(=O)NCCCO)ccc32)cc1	none
Cc1cc(C)n(-c2ccc(Oc3ccccc3)c(S(=O)(=O)O)c2)n1	Scp1 inh 65 | Scp1 confirm 47 | MG interference inactive | Scp-1 Tm shift inactive
Cc1ccc(NC(=O)c2cc(-c3ccc(C)c(C)c3O)n[nH]2)cc1C	Scp1 inh 98.5 | Scp1 confirm 66.9 | MG interference inactive | Scp-1 Tm shift 7.5
CC(=O)/C(C[N+]1(C)CCCCC1)=N\O	Scp1 inh 105 | Scp1 confirm 84 | MG interference inactive | Scp-1 Tm shift inactive
O=C(O)c1ccccc1-c1ncc(-c2ccccc2)o1	none
CCc1nc2oc3ccccc3c(=O)c2c(=O)n1Cc1ccccc1	none
COc1ccc(S(=O)(=O)NNC(=O)Cc2csc(C)n2)cc1[N+](=O)[O-]	Scp1 inh 60.2 | Scp1 confirm 64.2 | MG interference inactive | Scp-1 Tm shift inactive
OC(c1ccccc1)c1nc(-c2ccc(Cl)cc2)cs1 (centres undefined)	none (no result: Scp1 inh)
CC(C)(C)OC(=O)N1O[C@H]2CC1[C@@H]1[C@@H]2N=NN1CCc1ccncc1	none
COc1ccc(Cl)cc1Cn1c(C)c(C(=O)NCc2cccc(Cl)c2)sc1=O	none (no result: Scp1 inh)
O=C(NCCc1ccccc1)c1ccc(-c2ccccc2C(F)(F)F)o1	Scp1 inh 97 (no result: DNMT1 inh, SUMO1 PPI mod, LMPTP inh, STEP inh) | Scp1 confirm inactive | MG interference inactive
CCOc1ccccc1-c1nc2c(s1)CCc1onc(-c3ccc(OC)cc3)c1-2	Scp1 inh 80.8 | Scp1 confirm inactive | MG interference inactive
N#C/C(=C\c1c(N2CCN(Cc3ccccc3)CC2)nc2ccccn2c1=O)S(=O)(=O)c1ccccc1	none
CCCn1c(SCC(=O)NC2CCC(C)CC2)n[nH]c1=O (centres undefined)	none
O=C(NCCNCc1ccccc1)c1ccco1	DNMT1 inh 68, Scp1 inh 70 | Scp1 confirm 49 | MG interference inactive | Scp-1 Tm shift 9.6
O=c1/c(=C\c2cccnc2)sc2nc3ccccc3n12	none
COc1ccc(NC(=O)N(C)C[C@H]2Oc3c(NC(=O)c4ccncc4)cccc3C(=O)N([C@H](C)CO)C[C@@H]2C)cc1	Scp1 inh 61 | Scp1 confirm inactive | MG interference inactive
O=C(COC(=O)c1ccco1)NCc1ccco1	none
Cc1c(C(=O)N2CCN(c3ncccn3)CC2)oc2ccc(Cl)cc12	none
C/C(=N\NC(=O)c1cc(-c2cccc([N+](=O)[O-])c2)n[nH]1)c1ccccc1O	DNMT1 inh 60.1, Scp1 inh 95.8, STEP inh 96.8 | Scp1 confirm 85.3 | MG interference inactive | Scp-1 Tm shift 6.3
COc1ccc(C(C)=O)cc1CSc1nc2cc(C(=O)O)ccc2c(=O)n1Cc1ccccc1	Scp1 inh 51 | Scp1 confirm inactive | MG interference inactive
Cc1ccc(S(=O)(=O)/N=C2/NC(=O)/C(=C\c3cc(Br)cc(Br)c3O)S2)cc1	none
CCc1nc2c(OCc3cccc(Cl)c3)cccn2c1N(C)C(=O)c1ccc(OC)cc1	none (no result: Scp1 inh)
Cc1ccc(NC(=O)c2cccc(NC(=O)/C=C/c3ccco3)c2)cc1C	none
CN(Cc1ccccc1)C(=O)c1ncn(Cc2ccccc2)c1C(=O)N(C)Cc1ccccc1	none
O=C(C(O)c1ccccc1)N1CCN(S(=O)(=O)c2ccc(OC(F)(F)F)cc2)CC1 (centres undefined)	none (no result: DNMT1 inh, Scp1 inh, STEP inh)
Cc1cc(Cl)ccc1NC(=O)CCC(=O)N/N=C/c1cc([N+](=O)[O-])ccc1O	Scp1 inh 54.6 | Scp1 confirm 66.0 | MG interference inactive | Scp-1 Tm shift inactive
O=S1(=O)CC(N2CCSCC2)CN1Cc1cn(Cc2ccc(F)cc2)nn1 (centres undefined)	none (no result: DNMT1 inh, Scp1 inh, STEP inh)
CCn1c(SCC(=O)N2CCc3ccccc32)nnc1-c1c[nH]c2ccccc12	none
COc1ccc(/C=C/C(=O)OCC(=O)Nc2cc(S(=O)(=O)N(C)C)ccc2Cl)cc1	none
Cc1c(C(=O)OCC[N+]2(C)CCCCC2)oc2ccccc12	Scp1 inh 88.8 | Scp1 confirm inactive | MG interference inactive
O=C1C2Sc3[nH]c(=O)sc3C(c3cc([N+](=O)[O-])ccc3O)C2C(=O)N1c1ccccc1 (centres undefined)	none
CC1(C)CC(=O)C=C(NNC(=O)c2ccccc2)C1	none
CCCCN(C)S(=O)(=O)c1cc2c(cc1Br)CCN2C(=O)C1CC1	none
COc1ccc(OC)c(Nc2nc(-c3sc(NC(=O)C(C)(C)C)nc3C)cs2)c1	none
Cc1ccc(S(=O)(=O)N(C)C)cc1NC(=O)COC(=O)c1ccc2ccccc2n1	none
COc1ccc(Cl)cc1S(=O)(=O)NCc1cccnc1	Scp1 inh 60 | Scp1 confirm inactive | MG interference inactive
Cc1ccc(C(=O)Oc2cccc(NC(=O)c3ccco3)c2)cc1S(=O)(=O)N1CCC(C)CC1	Scp1 inh 54.5 | Scp1 confirm inactive | MG interference inactive
O=c1c(O)c(-c2ccc(O)cc2)oc2cc(O)cc(O)c12	Scp1 inh 53 | Scp1 confirm 54 | MG interference inactive | Scp-1 Tm shift 9.2
Cc1ccccc1N(CC(=O)N1CCCCCC1)S(C)(=O)=O	none
CCOc1ccc(CNC(=O)Cn2nc(C)c3c(C)n(-c4ccc(C)cc4)nc3c2=O)cc1	Scp1 inh 85.3 | Scp1 confirm 62.3 | MG interference inactive | Scp-1 Tm shift inactive
CC1CCN(C(=O)CCc2ccc(S(=O)(=O)NC(C)C)cc2)CC1	Scp1 inh 67 | Scp1 confirm inactive | MG interference inactive
O=C(O)C1=C[C@@H](c2ccccc2)C[C@@H](OCc2ccc(CO)cc2)O1	none
O=C(CCC(=O)Nc1ccc(Br)cc1)N/N=C/c1cc([N+](=O)[O-])ccc1O	Scp1 inh 73.9 | Scp1 confirm inactive | MG interference inactive
CSc1ccc(NC(=O)Nc2ccc(C(=O)NCC(=O)O)cc2)cc1	Scp1 inh 52 | Scp1 confirm 36 | MG interference inactive | Scp-1 Tm shift 6.0
COC(=O)[C@@]1(Cc2ccc(OC)cc2)[C@H]2c3cc(C(=O)N4CCCC4)n(Cc4ccsc4Br)c3C[C@H]2CN1C(=O)c1ccccc1	none (no result: DNMT1 inh, Scp1 inh, STEP inh)
CCC(=O)c1cn([C@H](CCC(OC)OC)CC(=O)OC(C)(C)C)cc1CC	none

Assay outcomes: PubChem BioAssay, Sanford-Burnham Center for Chemical Genomics
